Compound activity from PubChem.
Hits are enriched below; roughly 1.8% of the tested compounds scored in any of these assays.
PERK inhibitor: human PERK inhibition, primary cell-based screen. inhibition, % at 5.6 µM. 220,000 compounds, 0.17% hits. Q9NZJ5. CHO PERK-DD fusion, SEAP luminescence translation reporter. AID 1416;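 active means inhibition above the mean inhibition of all tested compounds plus 3 SD, set separately per screening campaign, cut at about 2.9% in these data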;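 further: PERK kinase domain activated by AP20187 dimerizer at 100 nM; 0% = DMSO with dimerizer and 100% = rapamycin at 8.4 µM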
STAT3 inh-1: inhibitors of IL-6 induced STAT3 signaling; AID 862; 190,000 compounds, 0.89% hits; U3A cells, IL-6 STAT3-luciferase reporter, luminescence; host cell line lacks STAT1; inhibition, % at 5.5 µM;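 active means inhibition above the mean inhibition across all screened compounds plus 3 SD, cut at about 44% in these data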;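 further: 0% = DMSO only wells and 100% = 100 µM nifuroxazide control wells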
STAT1 inh-1: STAT1 signaling inhibition | 200,000 compounds, 0.35% hits | NIH 3T3 STAT1-luciferase reporter, IFN-gamma, luminescence | inhibition, % at 5.5 µM;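 active means inhibition above a set limit, the mean inhibition across all tested compounds plus 3 SD, cut at about 34% in these data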;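 further: 0% = IFN-gamma with DMSO and 100% = IFN-gamma with 300 µM nifuroxazide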
STAT3 act-1: activators of IL-6 induced STAT3 signaling. activation (% of control), % at 5.6 µM. U3A cells, IL-6 STAT3-luciferase reporter, luminescence; 100% = signal with IL-6 EC80 alone. 190,000 compounds, 0.91% hits;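 active means activation above the screen-wide mean of compound activation plus 3 SD, cut at about 130% in these data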;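 further: 0% = background luminescence of wells with medium and substrate only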
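system = STAT3-luciferase reporter U3A cells | reagent = IL-6 stimulus at 33 ng/mL final | timing = 1 h compound pre-exposure, 6 h IL-6 stimulation, 37 °C | measured by = luminescence | evaluation = % activation versus median of IL-6-stimulated wells | control set = IL-6-only wells as 100% reference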
STAT3 inh-2: STAT3 inhibition, confirmation assay; shares compounds with STAT3 inh-1; U3A cells, IL-6 STAT3 luciferase reporter, luminescence; cell line lacks STAT1; inhibition, % at 5.7 µM; 1,200 compounds, 45% hits; AID 1265;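 active means inhibition above the hit cutoff computed for the primary STAT3 screen, cut at about 44% in these data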;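 further: 0% = IL-6 plus DMSO and 100% = IL-6 plus nifuroxazide control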
NFkB inh STAT3ct: NF-kappaB inhibition in STAT3 inhibitor counter-screen | shares compounds with STAT3 inh-1 | HEK293T NF-kB luciferase reporter, TNF-alpha induced | inhibition, % at 5.7 µM | 1,200 compounds, 36% hits;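 active means inhibition above the mean of solvent-only control wells plus 3 SD, cutoff set per campaign, cut at about 13% in these data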;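 further: 0% = TNF-alpha with DMSO and 100% = TNF-alpha with MG high control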
STAT1 inh 2: inhibits STAT1, counter-screen to STAT3 inhibitors; inhibition, % at 5.7 µM; NIH 3T3 STAT1-luciferase reporter, IFN-gamma induced, luminescence; shares compounds with STAT3 inh-1; AID 1317; 1,200 compounds, 27% hits;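 active means inhibition above the mean plus 3 SD of solvent-only control wells, limit set per screening run, cut at about 16% in these data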;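 further: 0% = DMSO with IFN-gamma and 100% = nifuroxazide control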
STAT3 act-2: confirmation of STAT3 signaling activators; shares compounds with STAT3 act-1; U3A STAT3-luciferase reporter, IL-6 potentiation, luminescence; U3A cells lack STAT1; 100 means same as IL-6 alone; potentiation (% of control), % at 5.7 µM; 1,200 compounds, 64% hits;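 active means percent activation of the STAT3 luciferase reporter above a set limit taken from the earlier primary screen, cut at about 130% in these data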;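 further: 0% = background signal of medium plus substrate and 100% = median of IL-6 with DMSO wells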
NFkB act 2: counter-screen for STAT3 activators: NF-kappaB activation | activation (% of control), % at 5.7 µM | human cells, NF-kappaB reporter activation | 1,200 compounds, 11% hits | AID 1309 | shares compounds with STAT3 act-1; in the data active means activation above about 120%;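 further: reporter induced by TNF-alpha stimulation; 100% = median of stimulated DMSO wells and 0% = no signal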
STAT1 act: counter-screen for STAT3 activators: STAT1 activation | shares compounds with STAT3 act-1 | NIH 3T3 STAT1-luciferase reporter, IFN-gamma, luminescence | activation (% of control), % at 5.7 µM | 1,200 compounds, 13% hits;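 active means activation above the solvent-only control well mean plus 3 SD, set per screening run, cut at about 120% in these data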;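 further: 100% = IFN-gamma with DMSO median signal so 100% means no change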
STAT1 inh-2: STAT1 inhibition, confirmation assay | shares compounds with STAT1 inh-1 | NIH 3T3 STAT1-luciferase reporter, IFN-gamma, luminescence | inhibition, % at 5.5 µM | 200 compounds, 55% hits | AID 1263;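 active means triplicate mean inhibition exceeding the hit cutoff computed for the primary STAT1 screen, cut at about 35% in these data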;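 further: 0% = DMSO with IFN-gamma and 100% = 300 µM nifuroxazide with IFN-gamma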
NFkB inh STAT1ct: counter-screen for STAT1 inhibitors: NF-kappaB inhibition; shares compounds with STAT1 inh-1; HEK293T NF-kB luciferase reporter, TNF-alpha induced, luminescence; inhibition, % at 5.7 µM; 200 compounds, 30% hits;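 active means inhibition above the mean of solvent-only control wells plus 3 SD of those wells, cut at about 15% in these data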;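 further: 0% = DMSO with TNF-alpha and 100% = MG-132 control with TNF-alpha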
STAT3 inh STAT1c: inhibits STAT3, counter-screen to STAT1 inhibitors | shares compounds with STAT1 inh-1 | U3A cells, IL-6 STAT3 luciferase reporter, luminescence; cells lacking STAT1 | inhibition, % at 5.7 µM | 200 compounds, 20% hits;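 active means inhibition above the mean of solvent-only control wells plus 3 SD, set per campaign, cut at about 25% in these data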;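 further: 0% = IL-6 plus DMSO and 100% = IL-6 plus nifuroxazide control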
Numbers without * were called inactive; . = not tested or not shown.

SMILES | PERK inhibitor | STAT3 inh-1 | STAT1 inh-1 | STAT3 act-1 | others
CC(C)[C@H]1C(=O)O[C@H](C(C)C)C(=O)N(C)[C@@H](C(C)C)C(=O)O[C@H](C(C)C)C(=O)N(C)[C@@H](C(C)C)C(=O)O[C@H](C(C)C)C(=O)N1C | 0 | . | 47* | . | STAT1 inh-2=28;NFkB inh STAT1ct=4;STAT3 inh STAT1c=17
CCOc1ccc(-n2c(O)c(C=NCCCn3ccnc3)c(=O)[nH]c2=O)cc1 | 2 | -4 | 2 | 104
c1ccc2c(CN3CCN(C4CCCCC4)CC3)c[nH]c2c1 | 0 | -72 | 16 | 166* | STAT3 act-2=146*;NFkB act 2=101;STAT1 act=89
CCC(CC)NCc1c[nH]c2ccccc12 | 0 | -51 | 12 | 146* | STAT3 act-2=163*;NFkB act 2=112;STAT1 act=101
O=C(C1CCN(c2nc3ccc(Br)cc3s2)CC1)N1CCC2(CC1)OCCO2 | -1 | 63* | -9 | 47 | STAT3 inh-2=66*;NFkB inh STAT3ct=13;STAT1 inh 2=-18
CN(Cc1c[nH]c2ccccc12)C1CCCCC1 | 2 | -12 | 11 | 120
CN(C)P1(N(C)C)=Nc2c(c(N)nn2C)C(c2ccccc2)=N1 | 0 | -4 | 1 | 105
CN1C(=O)C(=Cc2ccc(N3CCCCC3)o2)C(=O)N(C)C1=S | 1 | 8 | -9 | 98
O=c1[nH]c(=O)n(Cc2ccccc2Cl)c(O)c1/C=C1/C=CC=N1 | 2 | -43 | 1 | 139* | STAT3 act-2=124;NFkB act 2=106;STAT1 act=102
Cc1ccc(S(=O)(=O)N2CC3CC(C2)c2cccc(=O)n2C3)cc1 (stereo unspecified) | 1 | 3 | -1 | 100
CCC(=NCCc1c[nH]c2ccccc12)c1c(O)n(C)c(=O)n(C)c1=O | 1 | 44* | 8 | 65 | STAT3 inh-2=47*;NFkB inh STAT3ct=3;STAT1 inh 2=20*
CC(=O)c1cn(Cc2ccccc2C#N)c2ccccc12 | 0 | 66* | 28 | 45 | STAT3 inh-2=75*;NFkB inh STAT3ct=29*;STAT1 inh 2=21*
Cc1nn(Cc2ccc(Cl)cc2Cl)c(Cl)c1C(=O)O | 1 | 0 | -8 | 101
CNCC(C)c1ccccc1 (stereo unspecified) | 0 | -6 | 1 | 107
C[C@@H]1O[C@@H](O[C@H]2C[C@@H](O)[C@]3(CO)[C@H]4[C@H](O)C[C@]5(C)[C@@H](C6COC(=O)C6)CC[C@]5(O)[C@@H]4CC[C@]3(O)C2)[C@H](O)[C@H](O)[C@H]1O (stereo partly specified) | 0 | 56* | 10 | 53 | STAT3 inh-2=32;NFkB inh STAT3ct=-26;STAT1 inh 2=-4
C=CCn1c(O)c(/C=C2/C=CC=N2)c(=O)[nH]c1=O | 1 | 2 | -6 | 95
CC(C)COP(=O)(OCC(C)C)C(O)c1cccnc1 (stereo unspecified) | 0 | -6 | -6 | 104
Cc1ccc(-c2nc3ccc(Cl)cc3n2OC(=O)N(C)C)cc1 | -2 | 10 | -7 | 97
c1ccc2c(CN3CCCCCCC3)c[nH]c2c1 | 1 | -56 | 16 | 153* | STAT3 act-2=149*;NFkB act 2=102;STAT1 act=85
Cc1cc(C)cc(N2C(=O)NC(=O)/C(=C\c3cccn3-c3ccc(Cl)cc3)C2=O)c1 | 2 | -4 | 38* | 111 | STAT1 inh-2=23;NFkB inh STAT1ct=-39;STAT3 inh STAT1c=-21
O=c1c2ccccc2nc(-c2ccc(-c3ccccc3)cc2)n1-c1ccncc1 | 0 | -36 | -1 | 144* | STAT3 act-2=134*;NFkB act 2=103;STAT1 act=110
CC/C(=N\NC(=O)Nc1ccccc1)c1c(O)n(Cc2ccccc2)c(=O)[nH]c1=O | 1 | . | . | .
